Key:
[1] = molecular target: T1, Voltage-dependent T-type calcium channel subunit alpha-1H (Homo sapiens, UniProt O95180); assay: Inhibition of Cav3.2 alpha1H (unknown origin) expressed in HEK293 cells assessed as decrease in KCl-induced depolarization mediated intracellular Ca2+ level at 10 uM by fluo3/AM based high throughput screening assay relative to control; assay type: cell-based
Summary of the method: (§1)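 HEK293 cells stably expressing Cav3.1 or Cav3.2 plated at 4 × 10⁴ cells/well and used the next day. Loaded 60 min at room temperature with […] fluo3/AM plus 0.001% Pluronic F-127 in HEPES-buffered saline (1.8 mM CaCl₂, pH 7.4). Ca²⁺ fluorescence read on FDSS6000 as % inhibition, compound at […].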

[2] = molecular target: T2, Voltage-dependent T-type calcium channel subunit alpha-1G (Homo sapiens, UniProt O43497); assay: Inhibition of Cav3.1 alpha1G (unknown origin) expressed in HEK293 cells assessed as decrease in KCl-induced depolarization mediated intracellular Ca2+ level at 10 uM by fluo3/AM based high throughput screening assay relative to control; assay type: cell-based; summary of the method: as §1
T2 sequence (O43497 whole entry): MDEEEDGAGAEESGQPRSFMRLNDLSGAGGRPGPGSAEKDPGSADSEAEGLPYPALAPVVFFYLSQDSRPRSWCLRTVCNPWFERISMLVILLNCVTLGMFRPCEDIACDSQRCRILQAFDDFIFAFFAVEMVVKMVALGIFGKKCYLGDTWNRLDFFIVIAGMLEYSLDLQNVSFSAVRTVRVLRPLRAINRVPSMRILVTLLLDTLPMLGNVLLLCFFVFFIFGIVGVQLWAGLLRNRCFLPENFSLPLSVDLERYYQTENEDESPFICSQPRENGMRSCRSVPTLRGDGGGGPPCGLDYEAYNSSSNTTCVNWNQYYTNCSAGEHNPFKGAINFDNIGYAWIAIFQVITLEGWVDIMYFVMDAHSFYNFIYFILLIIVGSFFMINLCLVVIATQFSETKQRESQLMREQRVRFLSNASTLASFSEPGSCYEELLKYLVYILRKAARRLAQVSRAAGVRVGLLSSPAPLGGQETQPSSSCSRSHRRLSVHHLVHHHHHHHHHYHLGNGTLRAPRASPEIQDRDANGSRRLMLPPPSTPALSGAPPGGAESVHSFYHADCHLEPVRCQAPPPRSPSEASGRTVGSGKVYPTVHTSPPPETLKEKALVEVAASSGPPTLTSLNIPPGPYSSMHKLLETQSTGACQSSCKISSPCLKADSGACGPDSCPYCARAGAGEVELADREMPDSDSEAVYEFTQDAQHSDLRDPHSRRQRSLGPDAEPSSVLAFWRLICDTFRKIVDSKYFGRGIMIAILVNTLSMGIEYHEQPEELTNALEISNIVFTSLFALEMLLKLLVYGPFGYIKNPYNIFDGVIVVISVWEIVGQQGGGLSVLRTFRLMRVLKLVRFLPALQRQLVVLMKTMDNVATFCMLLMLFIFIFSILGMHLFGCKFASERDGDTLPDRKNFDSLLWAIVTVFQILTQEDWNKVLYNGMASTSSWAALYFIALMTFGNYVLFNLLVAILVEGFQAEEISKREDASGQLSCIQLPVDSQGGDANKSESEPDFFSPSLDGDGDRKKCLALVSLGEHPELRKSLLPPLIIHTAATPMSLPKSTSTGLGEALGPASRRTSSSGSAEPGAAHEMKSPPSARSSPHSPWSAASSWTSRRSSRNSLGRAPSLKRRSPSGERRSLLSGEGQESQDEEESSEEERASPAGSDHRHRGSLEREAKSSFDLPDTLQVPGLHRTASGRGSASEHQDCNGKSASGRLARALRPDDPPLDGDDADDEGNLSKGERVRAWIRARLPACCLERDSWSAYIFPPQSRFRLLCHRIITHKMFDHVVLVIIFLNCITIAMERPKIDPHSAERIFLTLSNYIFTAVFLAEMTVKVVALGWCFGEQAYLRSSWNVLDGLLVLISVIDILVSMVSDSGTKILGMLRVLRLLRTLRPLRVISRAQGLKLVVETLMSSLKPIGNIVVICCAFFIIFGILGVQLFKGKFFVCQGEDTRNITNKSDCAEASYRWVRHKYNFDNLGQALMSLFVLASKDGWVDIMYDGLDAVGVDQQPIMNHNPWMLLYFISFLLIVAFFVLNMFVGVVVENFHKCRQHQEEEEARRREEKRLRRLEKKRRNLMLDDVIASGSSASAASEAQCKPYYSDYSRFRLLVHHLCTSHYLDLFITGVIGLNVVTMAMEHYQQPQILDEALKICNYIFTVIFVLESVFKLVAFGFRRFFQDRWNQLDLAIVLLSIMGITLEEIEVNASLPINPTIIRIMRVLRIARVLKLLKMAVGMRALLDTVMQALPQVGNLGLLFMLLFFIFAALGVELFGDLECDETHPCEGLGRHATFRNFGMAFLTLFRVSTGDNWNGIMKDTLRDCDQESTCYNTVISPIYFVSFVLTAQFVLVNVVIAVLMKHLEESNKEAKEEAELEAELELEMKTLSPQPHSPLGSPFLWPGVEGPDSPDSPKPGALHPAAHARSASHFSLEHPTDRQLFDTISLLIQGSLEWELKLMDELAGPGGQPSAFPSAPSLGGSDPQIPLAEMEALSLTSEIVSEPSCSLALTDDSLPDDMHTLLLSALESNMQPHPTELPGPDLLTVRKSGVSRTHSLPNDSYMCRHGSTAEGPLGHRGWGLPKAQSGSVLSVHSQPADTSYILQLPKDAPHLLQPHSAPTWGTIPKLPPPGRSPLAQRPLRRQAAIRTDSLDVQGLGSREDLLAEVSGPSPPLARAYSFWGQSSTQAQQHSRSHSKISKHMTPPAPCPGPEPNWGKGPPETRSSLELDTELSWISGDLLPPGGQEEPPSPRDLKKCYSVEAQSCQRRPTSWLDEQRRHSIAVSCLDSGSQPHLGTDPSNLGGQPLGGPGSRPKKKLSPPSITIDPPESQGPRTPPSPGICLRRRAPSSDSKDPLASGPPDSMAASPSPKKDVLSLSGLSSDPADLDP

[3] = system: Rattus norvegicus; assay: Antineuropathic pain activity in rat spinal nerve ligation model assessed as effect on mechanical allodynia by measuring frequency of paw withdrawal at 100 mg/kg, po measured at 1 hr relative to control; assay type: functional
Summary of the method: (§2)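 Spinal nerve ligation rats tested 2 weeks after nerve surgery, 100 mg/kg oral, n = 4 per group. Behaviour re-tested at 1, 3 and 5 h after dosing. Mechanical allodynia: von Frey filament applied five times, every 3–4 s, to the hind paw on a wire mesh floor. Cold allodynia: acetone applied to the plantar hind paw on a metal mesh floor.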

[4] = system: Rattus norvegicus; assay: Antineuropathic pain activity in rat spinal nerve ligation model assessed as effect on cold allodynia by measuring frequency of paw withdrawal at 100 mg/kg, po measured at 1 hr relative to control; assay type: functional; summary of the method: as §2
[5] = system: Rattus norvegicus; assay: Antineuropathic pain activity in rat spinal nerve ligation model assessed as effect on mechanical allodynia by measuring frequency of paw withdrawal at 100 mg/kg, po measured at 3 hrs relative to control; assay type: functional; summary of the method: as §2
[6] = system: Rattus norvegicus; assay: Antineuropathic pain activity in rat spinal nerve ligation model assessed as effect on mechanical allodynia by measuring frequency of paw withdrawal at 100 mg/kg, po measured at 5 hrs relative to control; assay type: functional; summary of the method: as §2
[7] = system: Rattus norvegicus; assay: Antineuropathic pain activity in rat spinal nerve ligation model assessed as effect on cold allodynia by measuring frequency of paw withdrawal at 100 mg/kg, po measured at 3 hrs relative to control; assay type: functional; summary of the method: as §2
[8] = system: Rattus norvegicus; assay: Antineuropathic pain activity in rat spinal nerve ligation model assessed as effect on cold allodynia by measuring frequency of paw withdrawal at 100 mg/kg, po measured at 5 hrs relative to control; assay type: functional; summary of the method: as §2
[9] = system: Rattus norvegicus; assay: Antineuropathic pain activity in rat spinal nerve ligation model assessed as effect on mechanical allodynia by measuring frequency of paw withdrawal at 100 mg/kg, po measured at 1 hr relative to gabapentin; assay type: functional; summary of the method: as §2
[10] = molecular target: T2, Voltage-dependent T-type calcium channel subunit alpha-1G; assay: Inhibition of Cav3.1 alpha1G (unknown origin) expressed in HEK293 cells by whole-cell patch clamp method; assay type: cell-based
Summary of the method: (§3)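 Whole-cell patch clamp on HEK293 cells expressing Cav3.1 or Cav3.2. T-type currents evoked every 15 s by a 50-ms step from −100 mV to −30 mV. External solution (mM): 140 NaCl, 2 CaCl₂, 10 HEPES, 10 glucose, pH 7.4.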

[11] = molecular target: T1, Voltage-dependent T-type calcium channel subunit alpha-1H; assay: Inhibition of Cav3.2 alpha1H (unknown origin) expressed in HEK293 cells by whole-cell patch clamp method; assay type: cell-based; summary of the method: as §3
[12] = species on record: Homo sapiens; assay: Inhibition of N-type Ca2+ channel (unknown origin) at 10 uM by whole-cell patch clamp method relative to control
[13] = molecular target: Voltage-gated inwardly rectifying potassium channel KCNH2 (Homo sapiens, UniProt Q12809); assay: Inhibition of human ERG expressed in CHOK1 cells by whole-cell patch clamp method; assay type: cell-based, CHO-K1
[14] = molecular target: T3, CYP1A2 (Homo sapiens, UniProt P05177); assay: Inhibition of human CYP1A2 assessed as remaining activity at 10 uM using vivid CYP450 substrate measured after 15 mins by fluorescence assay relative to alpha-naphthoflavon; assay type: ADME; conditions: probe vivid CYP450 substrate, read-out: Activity
T3 sequence (P05177 whole entry): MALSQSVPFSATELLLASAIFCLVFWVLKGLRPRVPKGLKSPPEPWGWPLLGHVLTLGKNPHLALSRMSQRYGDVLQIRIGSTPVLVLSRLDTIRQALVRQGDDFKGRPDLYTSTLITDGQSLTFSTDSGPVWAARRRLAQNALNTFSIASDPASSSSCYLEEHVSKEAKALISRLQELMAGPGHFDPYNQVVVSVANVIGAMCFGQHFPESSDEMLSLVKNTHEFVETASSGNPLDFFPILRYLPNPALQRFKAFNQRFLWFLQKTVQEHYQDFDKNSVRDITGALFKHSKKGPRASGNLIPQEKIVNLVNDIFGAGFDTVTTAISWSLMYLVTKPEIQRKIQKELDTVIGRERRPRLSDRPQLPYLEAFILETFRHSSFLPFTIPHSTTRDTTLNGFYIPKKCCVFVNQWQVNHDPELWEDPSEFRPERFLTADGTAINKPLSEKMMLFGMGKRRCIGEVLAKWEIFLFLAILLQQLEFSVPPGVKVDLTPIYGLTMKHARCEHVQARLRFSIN
Summary of the method: (§4)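 Vivid fluorescence CYP assay: test compound at […] in water, mixed with BACULOSOMES master pre-mix and regeneration system, preincubated 15 min at 37 °C. Reaction started with Vivid substrate and NADPH. Remaining activity read by fluorescence as % of control, triplicate, mean ± SD. Isoform-specific reference inhibitors: α-naphthoflavone (1A2), sulfaphenazole (2C9), quinidine (2D6), ketoconazole (3A4).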

[15] = molecular target: CYP2D6 (Homo sapiens, UniProt P10635); assay: Inhibition of human CYP2D6 assessed as remaining activity at 10 uM using vivid CYP450 substrate measured after 15 mins by fluorescence assay relative to quinidine; assay type: ADME; conditions: probe vivid CYP450 substrate, read-out: Activity; summary of the method: as §4
[16] = molecular target: CYP2C9 (Homo sapiens, UniProt P11712); assay: Inhibition of human CYP2C9 assessed as remaining activity at 10 uM using vivid CYP450 substrate measured after 15 mins by fluorescence assay relative to sulfaphenazol; assay type: ADME; conditions: probe vivid CYP450 substrate, read-out: Activity; summary of the method: as §4
[17] = molecular target: CYP3A4 (Homo sapiens, UniProt P08684); assay: Inhibition of human CYP3A4 assessed as remaining activity at 10 uM using vivid CYP450 substrate measured after 15 mins by fluorescence assay relative to ketoconazole; assay type: ADME; conditions: probe vivid CYP450 substrate, read-out: Activity; summary of the method: as §4
[18] = Metabolic stability in human liver microsomes assessed as compound remaining at 1 uM in presence of NADPH as cofactor by LC-MS/MS method; assay type: ADME; conditions: read-out: Stability
Summary of the method: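 Pooled mixed-gender human liver microsomes incubated with compound at 37 °C with NADPH as cofactor. Result given as % parent compound remaining.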

[19] = system: Rattus norvegicus; assay: Antineuropathic pain activity in rat spinal nerve ligation model assessed as effect on cold allodynia by measuring frequency of paw withdrawal at 100 mg/kg, po measured at 1 hr relative to gabapentin; assay type: functional; summary of the method: as §2
[20] = system: Rattus norvegicus; assay: Poteny index, ratio of test compound to gabapentin antineuropathic pain activity in rat spinal nerve ligation model assessed as effect on mechanical allodynia by measuring frequency of paw withdrawal at 100 mg, po measured after 1 hr; assay type: functional
[21] = system: Rattus norvegicus; assay: Poteny index, ratio of test compound to mibefradil antineuropathic pain activity in rat spinal nerve ligation model assessed as effect on mechanical allodynia by measuring frequency of paw withdrawal at 100 mg, po measured after 1 hr; assay type: functional
[22] = system: Rattus norvegicus; assay: Antineuropathic pain activity in rat spinal nerve ligation model assessed as effect on mechanical allodynia by measuring frequency of paw withdrawal at 100 mg/kg, po measured at 3 hrs relative to gabapentin; assay type: functional; summary of the method: as §2
[23] = system: Rattus norvegicus; assay: Antineuropathic pain activity in rat spinal nerve ligation model assessed as effect on mechanical allodynia by measuring frequency of paw withdrawal at 100 mg/kg, po measured at 5 hrs relative to gabapentin; assay type: functional; summary of the method: as §2
[24] = system: Rattus norvegicus; assay: Antineuropathic pain activity in rat spinal nerve ligation model assessed as effect on cold allodynia by measuring frequency of paw withdrawal at 100 mg/kg, po measured at 3 hrs relative to gabapentin; assay type: functional; summary of the method: as §2
[25] = system: Rattus norvegicus; assay: Antineuropathic pain activity in rat spinal nerve ligation model assessed as effect on cold allodynia by measuring frequency of paw withdrawal at 100 mg/kg, po measured at 5 hrs relative to gabapentin; assay type: functional; summary of the method: as §2

T1 sequence (O95180 whole entry): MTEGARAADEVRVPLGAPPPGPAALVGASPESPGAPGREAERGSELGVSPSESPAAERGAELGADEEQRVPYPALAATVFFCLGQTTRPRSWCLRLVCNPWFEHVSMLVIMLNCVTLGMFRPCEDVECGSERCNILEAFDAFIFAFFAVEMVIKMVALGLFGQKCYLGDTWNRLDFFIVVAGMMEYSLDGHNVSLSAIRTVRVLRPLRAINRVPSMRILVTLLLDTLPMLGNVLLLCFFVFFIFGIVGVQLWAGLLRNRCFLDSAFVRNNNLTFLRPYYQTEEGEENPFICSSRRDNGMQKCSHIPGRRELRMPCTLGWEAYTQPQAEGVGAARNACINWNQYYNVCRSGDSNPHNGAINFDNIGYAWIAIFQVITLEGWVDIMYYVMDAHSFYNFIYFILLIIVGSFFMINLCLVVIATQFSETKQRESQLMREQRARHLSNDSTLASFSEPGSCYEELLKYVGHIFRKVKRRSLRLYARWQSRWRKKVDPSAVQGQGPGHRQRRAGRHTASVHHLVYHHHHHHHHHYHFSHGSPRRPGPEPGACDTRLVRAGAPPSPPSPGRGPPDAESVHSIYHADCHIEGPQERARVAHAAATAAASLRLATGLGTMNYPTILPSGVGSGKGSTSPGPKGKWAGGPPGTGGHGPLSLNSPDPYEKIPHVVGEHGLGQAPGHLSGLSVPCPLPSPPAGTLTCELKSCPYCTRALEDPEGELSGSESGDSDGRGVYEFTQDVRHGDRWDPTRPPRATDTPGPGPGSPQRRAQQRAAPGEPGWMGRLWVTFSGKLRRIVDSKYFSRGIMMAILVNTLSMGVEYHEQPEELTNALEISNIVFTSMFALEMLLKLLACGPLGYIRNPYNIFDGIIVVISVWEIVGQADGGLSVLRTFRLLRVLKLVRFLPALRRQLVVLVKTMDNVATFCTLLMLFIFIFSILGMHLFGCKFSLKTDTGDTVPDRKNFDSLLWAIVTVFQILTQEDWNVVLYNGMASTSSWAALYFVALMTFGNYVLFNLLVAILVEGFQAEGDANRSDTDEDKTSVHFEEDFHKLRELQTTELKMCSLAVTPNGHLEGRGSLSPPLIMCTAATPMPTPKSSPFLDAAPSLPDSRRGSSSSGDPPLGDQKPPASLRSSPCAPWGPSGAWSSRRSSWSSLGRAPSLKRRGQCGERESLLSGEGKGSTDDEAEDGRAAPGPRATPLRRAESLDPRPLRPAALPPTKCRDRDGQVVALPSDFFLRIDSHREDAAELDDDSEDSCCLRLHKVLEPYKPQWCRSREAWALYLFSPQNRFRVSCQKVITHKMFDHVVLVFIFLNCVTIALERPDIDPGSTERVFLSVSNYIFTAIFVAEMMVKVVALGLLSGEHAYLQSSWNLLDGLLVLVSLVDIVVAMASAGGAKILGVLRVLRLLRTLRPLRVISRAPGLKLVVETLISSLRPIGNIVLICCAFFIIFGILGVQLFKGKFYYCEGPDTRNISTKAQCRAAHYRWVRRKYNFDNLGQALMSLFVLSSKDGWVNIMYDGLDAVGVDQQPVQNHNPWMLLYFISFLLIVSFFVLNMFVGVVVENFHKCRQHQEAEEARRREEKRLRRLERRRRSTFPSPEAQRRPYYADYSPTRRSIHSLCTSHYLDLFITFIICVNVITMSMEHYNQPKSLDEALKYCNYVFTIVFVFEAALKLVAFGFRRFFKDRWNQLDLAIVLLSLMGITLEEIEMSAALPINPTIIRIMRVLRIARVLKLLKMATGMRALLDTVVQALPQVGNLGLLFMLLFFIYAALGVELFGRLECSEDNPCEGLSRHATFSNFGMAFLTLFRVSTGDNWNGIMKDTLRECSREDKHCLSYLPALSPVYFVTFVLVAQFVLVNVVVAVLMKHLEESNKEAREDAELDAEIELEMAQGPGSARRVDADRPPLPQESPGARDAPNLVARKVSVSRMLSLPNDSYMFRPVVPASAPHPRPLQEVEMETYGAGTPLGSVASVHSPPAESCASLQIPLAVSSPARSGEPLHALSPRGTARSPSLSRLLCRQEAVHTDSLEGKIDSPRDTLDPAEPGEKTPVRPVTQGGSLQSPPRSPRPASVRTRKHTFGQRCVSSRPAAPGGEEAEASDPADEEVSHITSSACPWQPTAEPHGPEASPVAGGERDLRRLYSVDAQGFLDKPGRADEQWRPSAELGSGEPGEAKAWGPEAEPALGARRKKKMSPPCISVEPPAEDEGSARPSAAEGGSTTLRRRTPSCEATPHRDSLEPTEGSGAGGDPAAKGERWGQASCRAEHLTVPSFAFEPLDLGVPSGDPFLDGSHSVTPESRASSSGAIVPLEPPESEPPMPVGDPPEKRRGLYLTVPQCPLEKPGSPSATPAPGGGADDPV

Structure (SMILES): CC(C)(C)n1nc(CNS(=O)(=O)c2ccccc2)cc1-c1cccc(F)c1
- inhibition [1]: 53.5%
- inhibition [2]: 51.5%

Structure (SMILES): CC(C)Cc1cc(CNS(=O)(=O)c2ccc(C(C)(C)C)cc2)nn1-c1ccccc1
- inhibition [1]: 33.4%
- inhibition [2]: 46.9%

Structure (SMILES): CC(C)Cc1cc(CNS(=O)(=O)c2c(Cl)cccc2Cl)nn1-c1ccccc1
- inhibition [1]: 56%
- inhibition [2]: 36.9%

Structure (SMILES): CC(C)Cc1cc(CNS(=O)(=O)c2c(F)cccc2F)nn1-c1ccccc1
- inhibition [1]: 69.3%
- inhibition [2]: 45.1%

Structure (SMILES): Cc1ccc(S(=O)(=O)NCc2cc(CC(C)C)n(-c3ccccc3)n2)cc1
- inhibition [1]: 62.2%
- inhibition [2]: 57.3%

Structure (SMILES): CC(C)Cc1cc(CNS(=O)(=O)Cc2cccc3ccccc23)nn1-c1ccccc1
- inhibition [1]: 6.66%
- inhibition [2]: 7.09%

Structure (SMILES): NCC1(CC(=O)O)CCCCC1 [GABAPENTIN]
- MPE [3]: 11.03%
- MPE [4]: 44.01%
- MPE [5]: 56.94%
- MPE [6]: 45.28%
- MPE [7]: 80.51%
- MPE [8]: 43.66%

Structure (SMILES): CC(C)Cc1cc(CNS(=O)(=O)c2cccc(I)c2)nn1-c1ccccc1
- inhibition [1]: 44.9%
- inhibition [2]: 46.4%

Structure (SMILES): CC(C)Cc1cc(CNS(=O)(=O)c2ccccc2)nn1-c1ccccc1
- MPE [9]: 416.59%
- IC50 [10]: 5.65 µM
- IC50 [11]: 5.8 µM
- inhibition [1]: 63.9%
- inhibition [2]: 61.4%
- inhibition [12]: 38.2%
- IC50 [13]: 21 µM
- activity at 0.25 h, 10 µM [14]: 36.6%
- activity at 0.25 h, 10 µM [15]: 208%
- activity at 0.25 h, 10 µM [16]: 38.4%
- activity at 0.25 h, 10 µM [17]: 69.6%
- remaining at 1 µM [18]: 13.9%
- MPE [3]: 45.95%
- MPE [4]: 103.9%
- MPE [19]: 236.08%
- Ratio [20]: 3
- Ratio [21]: 3
- MPE [5]: 36.45%
- MPE [6]: 30.91%
- MPE [22]: 64.01%
- MPE [23]: 68.26%
- MPE [7]: 81.73%
- MPE [8]: 74.17%
- MPE [24]: 101.52%
- MPE [25]: 169.88%

— ChEMBL document CHEMBL3872218, “Synthesis and T-type calcium channel-blocking effects of aryl(1,5-disubstituted-pyrazol-3-yl)methyl sulfonamides for neuropathic pain treatment” (Eur J Med Chem, 2016)
